Bioassay records deposited in PubChem by The Scripps Research Institute Molecular Screening Center.
CHO parental Ca: signal in parental CHO cells, OX1R antagonist counter-screen; hit rate 0.63% among 330,000; parental CHO-K1, ATP-induced calcium, Fluo-8 fluorescence; inhibition, % at 5.6 µM;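 active = inhibition above that plate's mean sample inhibition plus 3 SD, cut at about 26% in these data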
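Material – parental CHO cells · Reagent – ATP stimulus · Compound – single nominal dose of 5.6 µM per compound · Detection – Fluo-8 fluorescence · Read-out basis – percent inhibition of calcium signal · Controls – ATP-challenged DMSO wells low, unchallenged DMSO wells high · Repeats – no replicates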
OX1R antag-1: human HCRTR1 antagonism | O43613 | CHO/OX1R cells, Fluo-8 calcium fluorescence, orexin A | inhibition, % at 5 µM | hit rate 0.43% among 330,000;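 active = inhibition above its plate's threshold, mean inhibition of all tested compounds on the plate plus 3 SD, cut at about 37% in these data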
Target sequence (O43613 whole entry, looked up): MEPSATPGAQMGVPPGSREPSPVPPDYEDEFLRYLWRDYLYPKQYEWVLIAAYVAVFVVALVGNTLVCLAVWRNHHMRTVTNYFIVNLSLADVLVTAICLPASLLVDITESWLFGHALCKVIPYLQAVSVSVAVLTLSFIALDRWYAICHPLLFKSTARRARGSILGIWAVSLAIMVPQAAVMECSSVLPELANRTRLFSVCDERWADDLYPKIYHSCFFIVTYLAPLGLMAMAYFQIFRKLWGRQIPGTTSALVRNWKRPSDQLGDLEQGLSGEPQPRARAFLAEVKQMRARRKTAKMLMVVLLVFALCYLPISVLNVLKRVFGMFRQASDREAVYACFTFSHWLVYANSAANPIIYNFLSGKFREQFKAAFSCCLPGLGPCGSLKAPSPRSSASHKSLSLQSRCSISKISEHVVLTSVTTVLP
GalR3 antag: human GalR3 antagonism; O60755; HEK293 GalR3-CNG cAMP membrane potential fluorescence; galR3 body fused to GalR1 C-terminus; inhibition, % at 3 µM; hit rate 0.44% among 360,000; AID 651719;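 active = inhibition above the screen-wide average plus 3 SD, cut at about 13% in these data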;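 note: forskolin and galanin both at EC90 stimulate the cells; cAMP rise reported by CNG channel membrane potential dye signal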
Target sequence (O60755 1-299 limits assumed): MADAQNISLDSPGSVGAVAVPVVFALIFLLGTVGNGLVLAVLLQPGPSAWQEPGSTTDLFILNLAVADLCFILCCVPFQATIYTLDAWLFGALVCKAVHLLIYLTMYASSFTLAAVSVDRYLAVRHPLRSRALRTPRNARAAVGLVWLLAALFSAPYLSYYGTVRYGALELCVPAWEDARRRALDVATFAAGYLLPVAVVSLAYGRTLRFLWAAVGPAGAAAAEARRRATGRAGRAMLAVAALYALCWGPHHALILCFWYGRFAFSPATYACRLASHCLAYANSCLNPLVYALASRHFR
OX1R antag-2: antagonists of human orexin 1 receptor (OX1R); O43613; OX1R-expressing cells, FRET antagonist read-out; inhibition, % at 6.6 µM; hit rate 1.8% among 330,000; AID 485270; in the data active = inhibition mostly above about 38%, no sharp cut-off; inactive = mostly below about 40%
GPR7 antag: antagonists of human GPR7 (neuropeptides B/W receptor 1); P48145; GPR7-expressing cells, fluorescence antagonist assay; inhibition, % at 4.4 µM; hit rate 1.1% among 290,000; in the data active = inhibition above about 16%, passing the limit was not always enough;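 note: cells stimulated with the agonist NPW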
A number is an active result; 0 = inactive; - = no result shown. Sampled rows, rich in hits. Any-hit rate of the full collection: about 3.1%.

SMILES | CHO parental Ca | OX1R antag-1 | GalR3 antag | OX1R antag-2 | GPR7 antag
CC(C)CCN1C(=O)c2cccc3c(N)ccc(c23)C1=O | 85.3 | 91.2 | 0 | 0 | -
CC(=O)Nc1sc(C)c(C)c1C(=O)OCC(=O)NC(C)c1ccccc1 (stereo not drawn) | - | - | 0 | - | -
CC(=O)Nc1ccc(S(=O)(=O)N(C)CC(=O)OCC(=O)Nc2cc(C)on2)cc1 | 0 | 0 | 0 | 0 | -
COc1ccc([C@@H]2CC=C(C(=O)O)[C@H](c3ccc(Br)cc3)N2S(=O)(=O)c2ccccc2C)cc1 | 0 | 0 | 0 | 53 | -
Nc1c(C(=O)c2ccccc2)oc2ccc(Br)cc12 | 0 | 0 | 0 | 59 | 0
CC(C)(C)OC(=O)NN1CC(=O)N2Cc3ccccc3C[C@@H]2C1=O | 0 | 0 | 0 | 0 | 0
CCCCSc1nc(C)cc(C)c1S(=O)(=O)c1ccccc1C | 39 | 0 | 0 | 0 | 0
CCOC(=O)COc1ccccc1/C=C\[N+](=O)[O-] | 0 | 0 | - | 0 | 0
CCOC(=O)CC1C(=O)NCCN1c1nc2ccc(C)cn2c(=O)c1/C=C1\SC(=S)N(C(C)CC)C1=O (stereo not drawn) | 0 | 0 | - | 0 | 0
Cc1cscc1-c1cc2nc(NCCCN(C)C)n(C)c(=O)c2s1 | - | - | 0 | - | -
Cc1c(=O)n(OCc2ccc(Cl)cc2)c2ccccc2[n+]1[O-] | 0 | 0 | 0 | 0 | 0
O=C(CS(=O)(=O)c1ccccc1)Nc1ncc([N+](=O)[O-])s1 | 0 | 0 | 0 | 0 | 0
COC(=O)[C@]12C[C@H](CC(=O)NCC34CC5CC(CC(C5)C3)C4)C(=O)N(CCC3=CCCCC3)C1=C[C@H](C(C)(C)C)O[C@@H]2C | - | - | 0 | - | -
CC1(C)N([O-])c2cc([N+](=O)[O-])ccc2[N+]1=O | 0 | 0 | 0 | 53.0 | 0
CS(=O)(=O)NCCCNc1ccc(Cl)cc1[N+](=O)[O-] | 0 | 0 | 0 | 43 | 0
COc1ccc(-c2oc3c(c2C#CC2(O)CCCCC2)C(OC(C)=O)CCC3)cc1 (stereo not drawn) | - | - | 0 | - | -
Cc1ccc(Cc2c(-c3ccco3)nc3c(C)cc(Br)cn23)cc1 | - | - | 34 | - | -
C[C@@H](NS(=O)(=O)c1c(F)cccc1F)c1ccccc1 | - | - | 0 | - | -
CCCCCCCCCCCCN1CCSCCS1(=O)=O | - | - | 0 | - | -
Cc1ccc(C)c(NC(=S)N2CCC(C(=O)c3ccc(F)cc3)CC2)c1 | - | - | 0 | - | -
CC(C)(C)c1ccc(COC(=O)Nc2ccc(F)cc2)cc1 | 0 | 0 | 0 | 0 | 0
Cc1ccc([C@@H]2CC=C(C(=O)O)[C@H](c3ccc(Cl)cc3)N2S(=O)(=O)c2ccccc2C)cc1 | 0 | 0 | 0 | 49 | -
O=C1c2cccc3cccc(c23)C(=O)N1c1nncs1 | 0 | 0 | 0 | 75 | 0
COCCCn1c(=N)c(C(=O)NCc2ccc3c(c2)OCO3)cc2c(=O)n3ccccc3nc21 | 0 | 0 | 0 | 59 | 0
Cc1cc(C(=O)COC(=O)c2ccc([N+](=O)[O-])o2)c(C)n1CC1CCCO1 (stereo not drawn) | 0 | 0 | 0 | 67 | 0
SMILES | CHO parental Ca | OX1R antag-1 | GalR3 antag | OX1R antag-2 | GPR7 antag
CCc1cccc2c(C(=O)COC(=O)/C=C/c3ccccc3OC)c[nH]c12 | 0 | 0 | 0 | 63 | 0
COc1cc(Cl)c(C)cc1NC(=O)COC(=O)C(NS(=O)(=O)c1ccc(Cl)cc1)C(C)O (stereo not drawn) | 0 | 0 | 0 | 0 | 0
C[C@@H]1CN([C@@H](C)CO)C(=O)CCCn2cc(nn2)CO[C@H]1CN(C)C(=O)C1CC1 | - | - | 0 | - | -
COc1cc(NC(=O)CSc2nc(C3CC3)nc3ccccc23)cc(OC)c1 | 0 | 0 | 0 | 47 | 0
C[C@H](CO)N1C[C@H](C)[C@@H](CN(C)S(=O)(=O)c2ccccc2F)OCc2cnnn2CCCC1=O | - | - | 0 | - | -
O=C(O)C(=Cc1ccc([N+](=O)[O-])cc1)c1ccccc1 | - | - | 0 | - | -
COc1ccc(/C=C\C(=O)O[C@@H]2C(O)C(O[C@@H]3OC(C)[C@H](O[C@@H]4OCC(O[C@H]5O[C@H](CO)[C@@H](O)C(O)C5O)C(O)C4O)C(O)C3O)[C@H](OC(=O)[C@]34CCC(C)(C)C[C@@H]3C3=CCC5[C@@]6(C)CC(O)C(O[C@@H]7OC(CO)C(O)[C@H](O)[C@H]7O)[C@@](C)(C(=O)O)C6CC[C@@]5(C)[C@]3(CO)CC4)O[C@H]2C)cc1 (stereo partly drawn) | 101 | 110 | - | 0 | -
Cn1c(=O)c2c(ncn2CC(=O)OCC(=O)NCc2ccc(F)cc2)n(C)c1=O | - | - | 0 | - | -
COc1ccc2cc3cc(C(=O)NCc4ccccn4)oc3nc2c1 | 0 | 0 | 0 | 61 | 0
N#C/C(=C\c1ccc(-c2nc3ccccc3s2)o1)C(N)=O | 0 | 0 | 0 | 51.7 | 0
CCn1c(C)nc2cc(C(=O)OC(C(F)(F)C(F)F)C(F)(F)C(F)F)ccc21 | 0 | 66 | 0 | 0 | 0
COc1ccc(Cl)cc1NC(=O)CN(C)C(=O)c1sc2ccccc2c1Cl | 0 | 0 | 0 | 0 | -
CCOc1ccccc1CNC(=O)c1cc2oc3ccccc3c2n1CC | 0 | 0 | 0 | 53 | 0
Cc1noc(/C=C/c2ccccn2)c1[N+](=O)[O-] | 0 | 0 | 0 | 63 | 0
O=C(Nc1ccc(F)cc1)C(CCc1ccccc1)N1CCN(C(=O)c2ccco2)CC1 (stereo not drawn) | - | - | 0 | - | -
Cc1ccccc1CN(C)C(=O)COC(=O)c1ccc2[nH]c(C)c(C)c2c1 | 0 | 0 | 0 | 52.9 | -
Cc1[nH][nH]c(=O)c1C(c1ccc(-c2cccc(C(=O)O)c2)o1)c1c(C)[nH][nH]c1=O | 0 | 0 | 0 | 0 | 0
CCOC(=O)c1ccc(NC(=O)c2nc(S(=O)(=O)Cc3ccccc3)ncc2Cl)cc1 | 0 | 73 | 0 | 0 | 0
c1ccc(N(c2ccccc2)c2nc(-n3ccnc3)nc(-n3ccnc3)n2)cc1 | 42 | 82 | 0 | 0 | 0
Cc1cc(Nc2cccc(Br)c2)cc(=O)n1-c1cccc(Br)c1 | - | - | 0 | - | -
O=C(N/N=C/c1cccc(OC2CSC2)c1)c1ccccc1O | 0 | 0 | 0 | 72 | 0
CCC(C)(C)n1nnnc1C(c1ccc(OC)c(OC)c1)N1CCN(c2ccccc2)CC1 (stereo not drawn) | 0 | 0 | 0 | 0 | 18
CCCCn1cnc2c(=S)nc(N)[nH]c21 | 0 | 0 | 0 | 0 | 0
CCCC[C@@]1(C2CCCC2)Cc2cc(OCC(=O)O)c(Cl)c(Cl)c2C1=O | 0 | 0 | - | 43 | -
COc1ccccc1C(=O)NNC(=S)NC(=O)c1ccco1 | 0 | 50 | 0 | 0 | 0
SMILES | CHO parental Ca | OX1R antag-1 | GalR3 antag | OX1R antag-2 | GPR7 antag
Fc1ccccc1/C=C/c1ccc2ccccc2n1 | 0 | 0 | 0 | 72 | 0
CCCn1c(SCC(=O)N(CC)CC)nnc1-c1ccncc1 | 0 | 0 | 0 | 0 | 0
O=C1N[C@@H](c2ccccc2)COC(=O)[C@H](Cc2ccc(F)cc2)C/C=C\C[C@H]1CC(=O)N(CCO)Cc1ccccc1 | - | - | 0 | - | -
CC(=O)c1ccc(NC(=O)/C(Cl)=C/c2ccccc2)cc1 | 42 | 0 | 0 | 0 | 0
COc1cccc(/C=C2\SC(=S)N(NS(=O)(=O)c3ccccc3)C2=O)c1OC | 0 | 0 | 0 | 49.8 | 0
COc1cc(/C=C2/SC(=S)N(Cc3ccccc3)C2=O)cc(Cl)c1O | 67 | 95 | 0 | 0 | 89
Fc1ccc(-c2cc3nc(-c4ccccc4)cc(N4CCOCC4)n3n2)cc1 | 0 | 0 | 0 | 0 | 0
